According to ChEMBL document CHEMBL5030531, “Synthetic Glycolipids as Molecular Vaccine Adjuvants: Mechanism of Action in Human Cells and In Vivo Activity” (J Med Chem, 2021):
Values belong to the molecule of their own block, whether it stands above or below them. Activity calls are given as the source filed them. No cut-off for these calls is given here.

Legend:
[1] = molecular target: Toll-like receptor 2 (Homo sapiens) (UniProt O60603); experiment: Agonist activity human TLR2 in PAM2CSK4 stimulated HEK-Blue hTLR2 cells at 0.1 to 25 uM incubated for 18 hrs by QUANTI-blue assay; assay type: cell-based; settings: dose 0.1-25 µM
Toll-like receptor 2 (Homo sapiens), sequence (O60603 whole entry): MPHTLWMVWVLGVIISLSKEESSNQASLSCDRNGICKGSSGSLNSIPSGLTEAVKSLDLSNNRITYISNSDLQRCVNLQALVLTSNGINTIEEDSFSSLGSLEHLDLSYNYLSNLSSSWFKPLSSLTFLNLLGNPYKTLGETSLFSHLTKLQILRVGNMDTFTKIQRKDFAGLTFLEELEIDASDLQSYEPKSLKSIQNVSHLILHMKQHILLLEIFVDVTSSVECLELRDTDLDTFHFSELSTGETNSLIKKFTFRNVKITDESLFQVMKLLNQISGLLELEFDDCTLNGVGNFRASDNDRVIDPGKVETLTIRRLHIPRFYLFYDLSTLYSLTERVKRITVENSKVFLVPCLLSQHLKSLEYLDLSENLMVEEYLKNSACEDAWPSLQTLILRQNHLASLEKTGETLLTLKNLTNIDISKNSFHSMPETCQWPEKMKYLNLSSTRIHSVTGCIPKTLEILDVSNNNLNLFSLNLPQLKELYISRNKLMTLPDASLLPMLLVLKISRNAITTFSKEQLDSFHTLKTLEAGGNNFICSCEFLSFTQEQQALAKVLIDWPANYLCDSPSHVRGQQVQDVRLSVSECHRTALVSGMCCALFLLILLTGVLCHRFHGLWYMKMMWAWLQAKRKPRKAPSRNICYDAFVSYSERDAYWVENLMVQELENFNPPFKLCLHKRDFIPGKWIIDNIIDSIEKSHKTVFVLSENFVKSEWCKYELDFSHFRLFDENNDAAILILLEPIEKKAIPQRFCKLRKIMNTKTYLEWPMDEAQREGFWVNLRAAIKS
Outline: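 HEK-Blue hTLR2 cells exposed 18 h to compound (0.1–25 μM); SEAP in supernatant by QUANTI-Blue at OD 630 nm. Values normalized to PAM2CSK4 (10 ng/mL, 18 h) and expressed as mean percentage of three independent experiments.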

[2] = molecular target: T1, Toll-like receptor 4/MD-2 (Homo sapiens) (UniProt O00206+Q9Y6Y9); experiment: Binding affinity to NTA sensor chip immobilized recombinant human TLR4/MD2 assessed as dissociation rate kinetics by surface plasmon resonance analysis; assay type: protein-complex assay; settings: filed as agonist
Outline: (§1)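 Recombinant human TLR4/MD2 complex (20 μg/mL in 10 mM sodium acetate pH 4.0) amine-coupled to NTA chip after NiCl2 and EDC/NHS activation, ethanolamine-blocked. Analytes sonicated 15 min and diluted in PBS-P+ with 5% DMSO, injected over the series 4.34–69.50 μM or 5.34–85.50 μM. Regeneration 50 mM NaOH. Kinetics fitted to 1:1 model after solvent correction.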

[3] = molecular target: T2, Nuclear factor NF-kappa-B complex (Homo sapiens) (UniProt Q00653+P19838+Q04206); experiment: Activation of NF-kappaB in LPS-stimulated HEK-Blue hTLR4 cells assessed as increase in release of SEAP reporter protein level incubated for 18 hrs by QUANTI-blue assay; assay type: cell-based; settings: filed as activator
T2 sequence (P19838 whole entry, looked up): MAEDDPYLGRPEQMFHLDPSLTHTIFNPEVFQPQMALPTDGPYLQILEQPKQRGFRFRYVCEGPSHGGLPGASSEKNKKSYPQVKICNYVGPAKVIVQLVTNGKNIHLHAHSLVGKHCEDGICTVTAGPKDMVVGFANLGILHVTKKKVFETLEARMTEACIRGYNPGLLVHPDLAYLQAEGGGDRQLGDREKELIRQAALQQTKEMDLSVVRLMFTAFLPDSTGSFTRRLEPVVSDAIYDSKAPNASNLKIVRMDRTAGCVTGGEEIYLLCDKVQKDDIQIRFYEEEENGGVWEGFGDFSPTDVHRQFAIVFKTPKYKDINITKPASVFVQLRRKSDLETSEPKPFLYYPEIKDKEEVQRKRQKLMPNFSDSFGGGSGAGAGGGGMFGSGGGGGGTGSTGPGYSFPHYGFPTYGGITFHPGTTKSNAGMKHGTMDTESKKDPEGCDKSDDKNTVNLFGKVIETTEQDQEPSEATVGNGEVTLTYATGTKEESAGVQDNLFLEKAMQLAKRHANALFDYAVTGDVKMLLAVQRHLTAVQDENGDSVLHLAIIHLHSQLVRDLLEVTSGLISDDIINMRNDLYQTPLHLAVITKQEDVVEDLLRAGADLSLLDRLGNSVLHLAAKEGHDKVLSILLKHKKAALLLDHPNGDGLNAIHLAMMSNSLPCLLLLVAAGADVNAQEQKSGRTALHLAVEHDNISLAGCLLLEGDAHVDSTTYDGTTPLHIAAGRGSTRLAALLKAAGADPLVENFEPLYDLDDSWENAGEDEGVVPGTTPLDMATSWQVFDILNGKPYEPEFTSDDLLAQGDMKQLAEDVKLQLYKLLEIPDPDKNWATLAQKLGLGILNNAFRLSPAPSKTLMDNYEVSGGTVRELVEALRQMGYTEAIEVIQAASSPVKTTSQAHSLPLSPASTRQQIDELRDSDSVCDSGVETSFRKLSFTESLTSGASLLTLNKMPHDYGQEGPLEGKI
T2 sequence (Q00653 whole entry, looked up): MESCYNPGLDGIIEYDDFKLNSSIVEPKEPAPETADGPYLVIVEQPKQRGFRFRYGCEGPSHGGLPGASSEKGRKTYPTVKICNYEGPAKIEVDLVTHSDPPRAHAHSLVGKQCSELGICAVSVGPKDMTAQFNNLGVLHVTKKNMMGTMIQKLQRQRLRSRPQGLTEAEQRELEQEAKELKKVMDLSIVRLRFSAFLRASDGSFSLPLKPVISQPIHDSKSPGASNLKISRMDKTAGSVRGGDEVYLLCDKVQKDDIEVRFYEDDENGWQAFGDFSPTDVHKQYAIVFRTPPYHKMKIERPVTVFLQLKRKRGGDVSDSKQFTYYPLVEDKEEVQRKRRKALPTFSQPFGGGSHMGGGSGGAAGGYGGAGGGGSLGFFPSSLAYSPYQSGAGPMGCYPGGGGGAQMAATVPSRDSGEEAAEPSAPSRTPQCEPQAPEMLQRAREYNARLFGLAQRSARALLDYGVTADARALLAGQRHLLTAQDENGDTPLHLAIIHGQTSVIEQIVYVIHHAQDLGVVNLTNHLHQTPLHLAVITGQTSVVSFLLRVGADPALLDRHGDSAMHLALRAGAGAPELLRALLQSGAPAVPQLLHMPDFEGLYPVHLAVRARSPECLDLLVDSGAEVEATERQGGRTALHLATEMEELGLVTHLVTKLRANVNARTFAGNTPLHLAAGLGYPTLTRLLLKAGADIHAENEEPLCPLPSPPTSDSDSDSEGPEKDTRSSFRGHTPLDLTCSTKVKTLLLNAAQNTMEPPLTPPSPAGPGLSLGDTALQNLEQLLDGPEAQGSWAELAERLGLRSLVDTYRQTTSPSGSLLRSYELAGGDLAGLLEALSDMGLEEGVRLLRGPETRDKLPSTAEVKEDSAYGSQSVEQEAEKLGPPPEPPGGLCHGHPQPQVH
T2 sequence (Q04206 whole entry, looked up): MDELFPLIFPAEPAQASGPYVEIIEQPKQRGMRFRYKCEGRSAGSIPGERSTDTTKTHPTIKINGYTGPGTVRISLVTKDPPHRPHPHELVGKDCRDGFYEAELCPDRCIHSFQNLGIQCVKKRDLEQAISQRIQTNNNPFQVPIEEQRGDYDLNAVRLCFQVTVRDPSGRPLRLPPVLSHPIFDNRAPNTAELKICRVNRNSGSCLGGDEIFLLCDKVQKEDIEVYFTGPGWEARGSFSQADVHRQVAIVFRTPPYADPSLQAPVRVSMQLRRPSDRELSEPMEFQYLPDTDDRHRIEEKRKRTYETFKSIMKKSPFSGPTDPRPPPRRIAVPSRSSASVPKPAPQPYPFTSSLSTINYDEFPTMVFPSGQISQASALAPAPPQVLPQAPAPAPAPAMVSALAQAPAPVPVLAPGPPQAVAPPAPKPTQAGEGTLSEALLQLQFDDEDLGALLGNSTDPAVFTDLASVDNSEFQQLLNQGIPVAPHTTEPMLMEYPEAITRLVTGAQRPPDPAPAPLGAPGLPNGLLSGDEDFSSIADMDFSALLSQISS
Outline: (§2)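 HEK-Blue hTLR4 cells (HEK293 with CD14, TLR4, MD-2 and NF-κB/AP-1-driven SEAP) in DMEM/10% FBS, seeded overnight (37 °C, 5% CO2), washed, then exposed to compound 0.1–25 μM in fresh medium for 18 h. SEAP in supernatant read with QUANTI-Blue substrate (0.5–4 h, RT) at OD 630 nm. Normalized to 100 ng/mL S. minnesota smooth LPS; mean percentage of three independent experiments.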

Macrophage [4] = experiment: Induction of IL-1beta production in human THP-1 derived macrophages assessed as secretion of IL-1beta mature form in supernatant at 20 uM measured up to 18 hrs by ELISA; assay type: functional, tissue-based; settings: time hrs <=18
Outline: (§3)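 Differentiated THP-1 macrophages treated with compound at 20 μM (S-LPS, R-LPS 100 ng/mL; MPLA 1 μg/mL) for 3, 6 and 18 h. IL-1β measured by ELISA in both cell lysates and supernatants; n = 3, one-way ANOVA versus untreated.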

Macrophage [5] = experiment: Activation of TRIF dependent pathway in human THP-1 derived macrophages assessed as increase in IFNbeta mRNA expression measured 2 hrs post treatment by real-time PCR
HEK-Blue hTLR4 [6] = experiment: Activation of AP-1 in LPS-stimulated HEK-Blue hTLR4 cells assessed as increase in release of SEAP reporter protein level incubated for 18 hrs by QUANTI-blue assay; assay type: cell-based; settings: Homo sapiens, filed as activator; outline: as §2
Macrophage [7] = experiment: Activation of TRIF dependent pathway in human THP-1 derived macrophages assessed as increase in IRF3 phosphorylation at 10 uM measured up to 3 hrs by immunoblotting analysis; assay type: tissue-based; settings: time hrs <=3
Outline: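 Differentiated THP-1 macrophages exposed to compound at 10 μM, alongside S-LPS and R-LPS (100 ng/mL each) and MPLA (1 μg/mL), and collected over a time course. Lysates were immunoblotted for phospho-IRF3 (Ser386) with β-actin as loading control and detected by chemiluminescence.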

Mus musculus [8] = experiment: Immuno-adjuvant activity in C57BL/6 mouse assessed as increase in levels of anti-ova total IgG in sera at 10 ug administered subcutaneously in presence of ovalbumin and measured 21 days post immunization by ELISA; assay type: functional, organism-based; settings: dose 10.0 µg, time 21.0 day
Outline: (§4)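 Female C57BL/6 mice (n = 8) given 50 μL s.c. in the flank of 500 μg endotoxin-depleted OVA mixed with 10 μg adjuvant in PBS. Booster on opposite flank day 22; OVA-only control group. Tail-vein sera taken days 21 and 41, serially diluted 1:100–1:12 800 and assayed by ELISA on OVA-coated plates (4 μg/mL). Detection with HRP anti-mouse IgG, TMB, A450.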

Macrophage [9] = experiment: Induction of IL-1beta production in human THP-1 derived macrophages assessed as accumulation of IL-1beta precursor in cell lysates at 20 uM measured up to 18 hrs by ELISA; assay type: functional, subcellular; settings: time hrs <=18; outline: as §3
[10] = molecular target: Toll-like receptor 4 (Homo sapiens) (UniProt O00206); experiment: Antagonist activity at human TLR4 in LPS-stimulated HEK-Blue hTLR4 cells assessed as inhibition of LPS-induced SEAP production at 0.1 to 25 uM incubated for 18 hrs by QUANTI-blue assay; settings: dose 0.1-25 µM
Toll-like receptor 4 (Homo sapiens), sequence (O00206 whole entry): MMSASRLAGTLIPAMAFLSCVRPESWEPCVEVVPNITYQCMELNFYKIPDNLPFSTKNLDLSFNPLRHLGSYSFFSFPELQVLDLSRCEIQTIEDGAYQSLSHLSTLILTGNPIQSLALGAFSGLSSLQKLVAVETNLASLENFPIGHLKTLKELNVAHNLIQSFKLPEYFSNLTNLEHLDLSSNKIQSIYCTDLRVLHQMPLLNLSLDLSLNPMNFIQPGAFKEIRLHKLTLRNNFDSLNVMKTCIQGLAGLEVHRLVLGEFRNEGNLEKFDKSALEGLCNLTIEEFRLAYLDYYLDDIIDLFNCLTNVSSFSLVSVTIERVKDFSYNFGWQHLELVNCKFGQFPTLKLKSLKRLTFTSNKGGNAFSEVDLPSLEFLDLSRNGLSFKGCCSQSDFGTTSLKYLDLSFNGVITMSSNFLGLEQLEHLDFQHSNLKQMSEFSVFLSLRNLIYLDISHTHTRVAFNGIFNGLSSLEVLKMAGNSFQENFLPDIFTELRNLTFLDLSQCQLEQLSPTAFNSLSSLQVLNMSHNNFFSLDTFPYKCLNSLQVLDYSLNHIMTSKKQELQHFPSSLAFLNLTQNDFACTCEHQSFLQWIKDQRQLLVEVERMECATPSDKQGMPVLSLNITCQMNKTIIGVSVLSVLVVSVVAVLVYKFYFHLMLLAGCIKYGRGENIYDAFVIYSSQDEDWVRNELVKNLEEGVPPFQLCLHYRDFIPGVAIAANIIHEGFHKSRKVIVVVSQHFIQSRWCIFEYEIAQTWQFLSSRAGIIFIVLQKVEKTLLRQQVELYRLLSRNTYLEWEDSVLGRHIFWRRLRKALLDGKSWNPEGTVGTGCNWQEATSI

[11] = molecular target: Myeloid differentiation primary response protein MyD88 (Homo sapiens) (UniProt Q99836); experiment: Activation of MyD88 dependent pathway in human THP-1 derived macrophages assessed as increase in NF-kappaB p65 phosphorylation at 10 uM measured after 1 hr by immunoblotting analysis; assay type: tissue-based; settings: Macrophage, filed as activator
Myeloid differentiation primary response protein MyD88 (Homo sapiens), sequence (Q99836 whole entry): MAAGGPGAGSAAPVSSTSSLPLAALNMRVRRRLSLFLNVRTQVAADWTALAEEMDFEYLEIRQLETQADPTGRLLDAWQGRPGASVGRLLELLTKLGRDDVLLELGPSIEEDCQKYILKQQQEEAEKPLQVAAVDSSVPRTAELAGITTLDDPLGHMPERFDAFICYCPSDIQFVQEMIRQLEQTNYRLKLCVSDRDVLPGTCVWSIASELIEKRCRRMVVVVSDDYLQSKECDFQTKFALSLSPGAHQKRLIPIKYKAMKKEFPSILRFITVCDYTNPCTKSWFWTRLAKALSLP
Outline: (§5)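 PMA-differentiated THP-1 macrophages treated with compound at 10 μM (S-LPS 100 ng/mL, MPLA 1 μg/mL as references) and harvested at set times. RIPA lysates with protease/phosphatase inhibitors separated by SDS-PAGE, transferred to PVDF and probed for phospho-p65 (Ser536) and phospho-p38 (Thr180/Tyr182) with β-actin as loading control. Detection by chemiluminescence, densitometry; representative of at least two experiments.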

[12] = molecular target: Myeloid differentiation primary response protein MyD88 (Homo sapiens) (UniProt Q99836); experiment: Activation of MyD88 dependent pathway in human THP-1 derived macrophages assessed as increase in IL-1 beta secretion measured after 18 hrs by ELISA; settings: Macrophage, filed as activator
Outline: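 THP-1 cells differentiated with PMA 25 ng/mL for 72 h, then rested 24 h in fresh medium before stimulation with compound (range 0.1–1 to 10–25 μM) in RPMI/10% FBS for 18 h. S-LPS and MPLA used as references. TNFα, IL-1β, IL-6 in supernatants quantified by sandwich ELISA at 450 nm (570 nm correction).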

Macrophage [13] = experiment: Activation of TRIF dependent pathway in human THP-1 derived macrophages assessed as increase in RSAD2 expression measured after 6 hrs; assay type: tissue-based
Outline: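 RSAD2 mRNA in differentiated THP-1 macrophages after compound at 10 μM, measured by RT-qPCR (annealing 60 °C) with β-actin housekeeping gene. Expressed as ΔΔCt fold change versus untreated cells; n = 3, Wilcoxon test.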

[14] = Toxicity in C57BL/6 […] assessed as state of alertness at 10 ug observed daily for 7 days; settings: mouse, in vivo, 168 h; dose 10 µg, time 7 day
Outline: (§6)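 Six-week-old female C57BL/6 mice were injected subcutaneously in the flank with 10 μg adjuvant in 50 μL PBS. Mice were monitored and weighed daily for 7 days, with injection-site response and alertness noted. Group size is n = 3 per treatment in the methods and n = 4 in the figure legend.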

[15] = molecular target: T1, Toll-like receptor 4/MD-2 (Homo sapiens); experiment: Binding affinity to NTA sensor chip immobilized recombinant human TLR4/MD2 assessed as maximum response by surface plasmon resonance analysis; assay type: protein-complex assay; settings: filed as agonist; outline: as §1
[16] = Toxicity in C57BL/6 […] assessed as local response at injection site at 10 ug observed daily for 7 days; settings: mouse, in vivo, 168 h; dose 10 µg, time 7 day; outline: as §6
[17] = molecular target: T1, Toll-like receptor 4/MD-2 (Homo sapiens); experiment: Binding affinity to NTA sensor chip immobilized recombinant human TLR4/MD2 assessed as association rate constant by surface plasmon resonance analysis; assay type: protein-complex assay; settings: filed as agonist; outline: as §1
[18] = molecular target: Myeloid differentiation primary response protein MyD88 (Homo sapiens) (UniProt Q99836); experiment: Activation of MyD88 dependent pathway in human THP-1 derived macrophages assessed as increase in MAPK p38 phosphorylation at 10 uM measured after 1 hr by immunoblotting analysis; assay type: tissue-based; settings: Macrophage, filed as activator; outline: as §5
Mus musculus [19] = experiment: Immuno-adjuvant activity in C57BL/6 mouse assessed as increase in levels of anti-ova total IgG in sera at 10 ug administered subcutaneously on day 1 and as booster dose on day 22 in presence of ovalbumin and […] by ELISA; assay type: functional, organism-based; settings: dose 10.0 µg; outline: as §4
[20] = Toxicity in C57BL/6 […] assessed as effect on body weight at 10 ug measured daily for 7 days; settings: mouse, in vivo, 168 h; dose 10 µg, time 7 day; outline: as §6
[21] = molecular target: Toll-like receptor 4 (Homo sapiens) (UniProt O00206); experiment: Activation of human TLR4 in IL-1beta stimulated HEK-Blue Null cells assessed as NF-kappaB activation at 0.1 to 25 uM incubated for 18 hrs by QUANTI- blue assay; assay type: tissue-based; settings: dose 0.1-25 µM
Outline: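 HEK-Blue Null cells, which carry the SEAP reporter but lack LPS receptors, were given compound (0.1–25 μM) for 18 h. SEAP was read by QUANTI-Blue at OD 630 nm and normalized to 100 ng/mL human IL-1β as positive control. Results are the mean percentage of three independent experiments.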

HEK-Blue hTLR4 [22] = experiment: Activation of AP-1 in LPS-stimulated HEK-Blue hTLR4 cells assessed as increase in release of SEAP reporter protein level at 0.1 to 25 uM incubated for 18 hrs by QUANTI-blue assay; assay type: cell-based; settings: Homo sapiens, dose 0.1-25 µM; outline: as §2
[23] = molecular target: T2, Nuclear factor NF-kappa-B complex (Homo sapiens); experiment: Activation of NF-kappaB in LPS-stimulated HEK-Blue hTLR4 cells assessed as increase in release of SEAP reporter protein level at 0.1 to 25 uM incubated for 18 hrs by QUANTI-blue assay; assay type: cell-based; settings: dose 0.1-25 µM; outline: as §2

Activity [1]: inactive
Kdiss [2]: 7.09 10^-4/s
Activity [3]: Dose-Dependent Effect
Activity [10]: inactive
Activity [11]: Active
Activity [12]: Dose-Dependent Effect
Rmax [15]: 8.15 RU
Ka [17]: 3.84 10^3(1/Ms)
Activity [18]: Active
Activity [21]: inactive
SMILES: CCCCCCCCCCCCCC(=O)N[C@H]1[C@@H](OP(=O)([O-])[O-])O[C@H](CO)[C@@H](OC(=O)CCCCCCCCCCCCC)[C@@H]1OC(=O)CCCCCCCCCCCCC.[Na+].[Na+]
Activity (Macrophage [4]): inactive
Activity (Macrophage [5]): inactive
Activity (HEK-Blue hTLR4 [6]): Dose-Dependent Effect
Activity (Macrophage [7]): inactive
Activity (Mus musculus [8]): Active
Activity (Macrophage [9]): Active
Activity (Macrophage [13]): inactive
Activity [14]: Non-Toxic
Activity [16]: Non-Toxic
Activity (Mus musculus [19]): Active
Activity [20]: Non-Toxic

Activity [10]: inactive
Activity [23]: inactive
SMILES: CCCCCCCCCCCCCC(=O)N[C@H]1[C@@H](OP(=O)(O)O)O[C@H](COP(=O)(O)O)[C@@H](OC(=O)CCCCCCCCCCCCC)[C@@H]1OC(=O)CCCCCCCCCCCCC
Activity (HEK-Blue hTLR4 [22]): inactive
